Reference: ChEMBL document CHEMBL1155944 (J Med Chem, 2008)
Activity calls are given as the source filed them. No cut-off for these calls is given here.

Assays:
[1] = target: Gamma-aminobutyric acid receptor subunit alpha-6 (Rattus norvegicus) (UniProt P30191); assay: Displacement of [3H]Muscimol from GABAAalpha6 receptor in Sprague-Dawley rat brain cerebellum membrane at 100 uM; type: tissue-based
Outline: (§1)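 Well-washed membranes from adult male Sprague-Dawley rat cortex or cerebellum (50–200 μg protein). Incubated 60 min on ice in 50 mM Tris/citrate, pH 7.3, with 6 nM [3H]muscimol and test compound. […] Filtered and counted by scintillation. IC50 and pseudo-Hill coefficient obtained by nonlinear regression.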

[2] = species: Rattus norvegicus; assay: Displacement of [3H]Muscimol from GABAA alpha-1-alpha-5 receptor in Sprague-Dawley rat brain cortex membrane at 1 mM; outline: as §1
[3] = species: Rattus norvegicus; assay: Displacement of [3H]Muscimol from GABAA alpha-1-alpha-5 receptor in Sprague-Dawley rat brain cortex membrane at 100 uM; outline: as §1
[4] = target: Gamma-aminobutyric acid receptor subunit alpha-6 (Rattus norvegicus) (UniProt P30191); assay: Displacement of [3H]Muscimol from GABAAalpha6 receptor in Sprague-Dawley rat brain cerebellum membrane at 1 mM; type: tissue-based; outline: as §1
[5] = target: Gamma-aminobutyric acid receptor subunit alpha-6 (Rattus norvegicus, UniProt P30191); assay: (§2) Displacement of [3H]Muscimol from GABAAalpha6 receptor in Sprague-Dawley rat brain cerebellum membrane; type: tissue-based; outline: as §1
Gamma-aminobutyric acid receptor subunit alpha-6, sequence (P30191 whole entry): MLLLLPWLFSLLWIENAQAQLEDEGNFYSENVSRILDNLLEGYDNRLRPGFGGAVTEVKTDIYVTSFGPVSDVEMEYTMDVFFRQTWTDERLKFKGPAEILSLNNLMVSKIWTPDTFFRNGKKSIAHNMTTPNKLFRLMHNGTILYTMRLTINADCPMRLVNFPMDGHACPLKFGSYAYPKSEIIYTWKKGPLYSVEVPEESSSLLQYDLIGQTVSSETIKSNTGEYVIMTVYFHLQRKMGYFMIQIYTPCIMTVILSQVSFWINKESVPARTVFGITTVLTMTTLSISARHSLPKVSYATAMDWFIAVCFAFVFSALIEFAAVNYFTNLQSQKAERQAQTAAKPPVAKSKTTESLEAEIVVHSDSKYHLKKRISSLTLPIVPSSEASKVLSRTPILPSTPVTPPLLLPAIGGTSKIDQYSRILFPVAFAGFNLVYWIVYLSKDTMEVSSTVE

[6] = target: Gamma-aminobutyric acid receptor subunit alpha-6 (Rattus norvegicus) (UniProt P30191); assay: as §2; type: tissue-based; outline: as §1
[7] = species: Rattus norvegicus; assay: (§3) Displacement of [3H]Muscimol from GABAA alpha-1-alpha-5 receptor in Sprague-Dawley rat brain cortex membrane; outline: as §1
[8] = as §3; outline: as §1
[9] = target: T1, GABA A receptor alpha-2/beta-2/gamma-2 (Rattus norvegicus) (UniProt P18508+P23576+P63138); assay: Antagonist activity at recombinant rat GABAA alpha-2-beta-3-gamma-2 receptor expressed in HEK293 cells assessed as inhibition of GABA-induced current at 1 mM by whole-cell patch-clamp technique; type: functional, cell-based; parameters: scale not given: the % may be the effect or the level left
Outline: (§4)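 HEK293 cells transiently transfected by calcium phosphate with rat αi, β3, γ2S and EGFP cDNAs, recorded 2 days later. Whole-cell patch clamp in HEPES saline, pH 7.35. […] Response expressed relative to the GABA-alone current. Data from at least four cells.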

[10] = target: Gamma-aminobutyric acid receptor subunit alpha-4 (Rattus norvegicus) (UniProt P28471); assay: Antagonist activity at recombinant rat GABAA alpha-4-beta-3-gamma-2 receptor expressed in HEK293 cells assessed as inhibition of GABA-induced current at 1 mM by whole-cell patch-clamp technique; type: functional, cell-based; parameters: scale not given: the % may be the effect or the level left; outline: as §4
Gamma-aminobutyric acid receptor subunit alpha-4 (Rattus norvegicus), sequence (P28471 whole entry): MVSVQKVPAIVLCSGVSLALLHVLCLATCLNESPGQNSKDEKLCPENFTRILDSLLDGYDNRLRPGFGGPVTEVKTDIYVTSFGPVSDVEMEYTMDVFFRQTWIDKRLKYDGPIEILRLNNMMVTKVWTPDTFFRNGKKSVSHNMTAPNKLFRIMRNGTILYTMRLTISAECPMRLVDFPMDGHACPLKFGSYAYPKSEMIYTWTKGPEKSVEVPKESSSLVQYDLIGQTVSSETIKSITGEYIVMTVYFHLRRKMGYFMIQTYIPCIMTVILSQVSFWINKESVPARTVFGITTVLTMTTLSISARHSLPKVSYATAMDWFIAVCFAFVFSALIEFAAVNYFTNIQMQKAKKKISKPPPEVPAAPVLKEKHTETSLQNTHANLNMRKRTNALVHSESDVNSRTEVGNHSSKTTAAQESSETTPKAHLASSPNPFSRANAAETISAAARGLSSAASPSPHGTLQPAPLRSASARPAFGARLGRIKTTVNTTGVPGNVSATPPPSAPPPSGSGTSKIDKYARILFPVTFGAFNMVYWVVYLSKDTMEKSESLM

[11] = target: Gamma-aminobutyric acid receptor subunit alpha-3 (Rattus norvegicus) (UniProt P20236); assay: Intrinsic activity at recombinant rat GABAA alpha-3-beta-3-gamma-2 receptor expressed in HEK293 cells assessed as induction of current at 1 mM by whole-cell patch-clamp technique relative to GABA; type: cell-based
Gamma-aminobutyric acid receptor subunit alpha-3 (Rattus norvegicus), sequence (P20236 whole entry): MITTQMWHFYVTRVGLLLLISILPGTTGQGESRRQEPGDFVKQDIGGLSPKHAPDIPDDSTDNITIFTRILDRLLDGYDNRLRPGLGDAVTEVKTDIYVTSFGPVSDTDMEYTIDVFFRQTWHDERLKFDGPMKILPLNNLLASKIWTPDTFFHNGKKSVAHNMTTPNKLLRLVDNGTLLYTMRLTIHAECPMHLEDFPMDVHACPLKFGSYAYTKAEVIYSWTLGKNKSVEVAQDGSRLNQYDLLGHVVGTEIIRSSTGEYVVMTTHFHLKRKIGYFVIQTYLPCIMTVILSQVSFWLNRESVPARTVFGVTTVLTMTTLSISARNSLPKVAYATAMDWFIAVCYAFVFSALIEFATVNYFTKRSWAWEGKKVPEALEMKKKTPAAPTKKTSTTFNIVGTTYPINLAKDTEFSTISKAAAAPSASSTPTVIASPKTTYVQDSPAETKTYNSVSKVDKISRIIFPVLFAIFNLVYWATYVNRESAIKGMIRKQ
Outline: (§5)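 Rat αiβ3γ2S receptors transiently expressed in HEK293 cells, with EGFP marking transfected cells, recorded 2 days after transfection. Whole-cell patch clamp in HEPES saline, pH 7.35. Drug applied alone at 1, 10, 100 and 1000 μM. […] Data from at least four cells.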

[12] = target: Gamma-aminobutyric acid receptor subunit alpha-6 (Rattus norvegicus) (UniProt P30191); assay: Antagonist activity at recombinant rat GABAA alpha-6-beta-3-gamma-2 receptor expressed in HEK293 cells assessed as inhibition of GABA-induced current at 1 mM by whole-cell patch-clamp technique; type: functional, cell-based; parameters: scale not given: the % may be the effect or the level left; outline: as §4
[13] = target: T1, GABA A receptor alpha-2/beta-2/gamma-2 (Rattus norvegicus); assay: Intrinsic activity at recombinant rat GABAA alpha-2-beta-3-gamma-2 receptor expressed in HEK293 cells assessed as induction of current at 1 mM by whole-cell patch-clamp technique relative to GABA; type: cell-based; outline: as §5
[14] = target: GABA A receptor alpha-5/beta-3/gamma-2 (Rattus norvegicus) (UniProt P18508+P19969+P63079); assay: Intrinsic activity at recombinant rat GABAA alpha-5-beta-3-gamma-2 receptor expressed in HEK293 cells assessed as induction of current at 1 mM by whole-cell patch-clamp technique relative to GABA; type: cell-based; outline: as §5
[15] = target: Gamma-aminobutyric acid receptor subunit alpha-4 (Rattus norvegicus) (UniProt P28471); assay: Intrinsic activity at recombinant rat GABAA alpha-4-beta-3-gamma-2 receptor expressed in HEK293 cells assessed as induction of current at 1 mM by whole-cell patch-clamp technique relative to GABA; type: cell-based; outline: as §5
[16] = target: GABA-A receptor; alpha-1/beta-2/gamma-2 (Rattus norvegicus) (UniProt P18508+P62813+P63138); assay: Intrinsic activity at recombinant rat GABAA alpha-1-beta-3-gamma-2 receptor expressed in HEK293 cells assessed as induction of current at 1 mM by whole-cell patch-clamp technique relative to GABA; type: cell-based; outline: as §5
[17] = target: Gamma-aminobutyric acid receptor subunit alpha-6 (Rattus norvegicus) (UniProt P30191); assay: Intrinsic activity at recombinant rat GABAA alpha-6-beta-3-gamma-2 receptor expressed in HEK293 cells assessed as induction of current at 1 mM by whole-cell patch-clamp technique relative to GABA; type: cell-based; outline: as §5
[18] = tested on: Oocyte; assay: Activity at rat GABAA alpha-1T129C-beta-2 receptor mutant expressed in Xenopus laevis oocytes assessed as inhibition of GABA-induced current at -60 mV by Two-Electrode voltage clamp method; type: cell-based
[19] = tested on: Oocyte; assay: Activity at rat GABAA alpha-1R66C-beta-2 receptor mutant expressed in Xenopus laevis oocytes assessed as inhibition of GABA-induced current at -60 mV by Two-Electrode voltage clamp method; type: cell-based

Gamma-aminobutyric acid receptor subunit alpha-6 (Rattus norvegicus), sequence (P30191 whole entry): as the sequence (P30191 whole entry) above

`CNCc1nnc(O)o1` gave an inhibition [1] of 22%, an inhibition [2] of 58% and an inhibition [3] of 14%. For the same compound, the inhibition [4] was 64%.

`Oc1nnc(C2CCNCC2)o1` showed an IC50 [5] of 123 µM, a logIC50 [6] of 2.09 and an inhibition [1] of 38%. It also gave a logIC50 [7] of 2.26, an IC50 [8] of 183 µM and an Activity [9] of 42%. The inhibition [2] was 79%, the Activity [10] was 52% and the Activity [11] was 18%. The Activity [12] was 41%, the Activity [13] was 17% and the inhibition [3] was 38%. For the same compound, the inhibition [4] was 77% and the Activity [14] was 34%.

Compound `Oc1nnc([C@@H]2CCCN2)o1` has an inhibition [1] of 8%, an inhibition [2] of 10% and an inhibition [3] of 5%. For the same compound, the inhibition [4] was 13%.

Compound `Oc1nnc(C2CCCCC2)o1` has an inhibition [2] of -2%, an inhibition [3] of 18% and an inhibition [4] of 1%.

Work on `Cc1nnc(S)o1` yielded an inhibition [1] of -4%, an inhibition [2] of 10% and an inhibition [3] of 20%. It also gave an inhibition [4] of -3%.

`Sc1nnc(C2CCN(Cc3ccccc3)CC2)o1` gave an inhibition [1] of 6%, an inhibition [2] of 33% and an inhibition [3] of 3%. It also gave an inhibition [4] of 30%.

With `NCc1nnc(O)n1Cc1ccccc1` the inhibition [1] was 1%, the inhibition [2] was 11% and the inhibition [3] was 4%. It also gave an inhibition [4] of 2%.

With `NCc1nnc(S)n1Cc1ccccc1` the Activity [1] was “inactive”, the Activity [2] was “inactive” and the Activity [3] was “inactive”. For the same compound, the Activity [4] was “inactive”.

Compound `CN(C)Cc1nnc(S)o1` has an inhibition [1] of 3%, an inhibition [2] of 47% and an inhibition [3] of 22%. The inhibition [4] was 37%.

Compound `Oc1nnc(C2CCNCC2)n1Cc1ccccc1` has an inhibition [1] of 14%, an inhibition [2] of 56% and an inhibition [3] of 18%. It also gave an inhibition [4] of 52%.

`Cc1nnc(C2CCNCC2)o1` showed an IC50 [5] of 76 µM, a logIC50 [6] of 1.88 and an inhibition [1] of 56%. It also gave a logIC50 [7] of 2.04, an IC50 [8] of 109 µM and an inhibition [2] of 87%. For the same compound, the Activity [15] was less than 10%, the Activity [11] was less than 10% and the Activity [16] was less than 10%. The Activity [13] was less than 10%, the inhibition [3] was 48% and the inhibition [4] was 91%. It also gave an Activity [17] of 29% and an Activity [14] of less than 10%.

Work on `CS(=O)(=S)OCCNC(=O)CCCC[C@@H]1SC[C@@H]2NC(=O)N[C@@H]21` (stereo not given in full) yielded an inhibition [18] of 60% and an inhibition [19] of 75%.

`Sc1nnc(C2CCNCC2)n1Cc1ccccc1` showed an inhibition [1] of 13% and an inhibition [3] of -6%.

`Oc1nnc(C2CCCNC2)o1` (stereo not given) showed an inhibition [1] of 9%, an inhibition [2] of 24% and an inhibition [3] of 1%. The inhibition [4] was 10%.

For `NCc1nnc(S)o1`, the IC50 [5] was 49 µM, the logIC50 [6] was 1.69 and the inhibition [1] was 61%. For the same compound, the logIC50 [7] was 1.76, the IC50 [8] was 57 µM and the inhibition [2] was 99%. The inhibition [3] was 58% and the inhibition [4] was 95%.

`CN1CCC(c2nnc(S)o2)CC1` gave an inhibition [1] of 8%, an inhibition [2] of 48% and an inhibition [3] of 6%. For the same compound, the inhibition [4] was 27%.

Compound `Oc1nnc(C2CCN(Cc3ccccc3)CC2)o1` has an inhibition [1] of 7%, an inhibition [2] of 50% and an inhibition [3] of 12%. It also gave an inhibition [4] of 30%.

For `NCCc1nnc(S)o1`, the inhibition [1] was 23%, the inhibition [2] was 61% and the inhibition [3] was 9%. The inhibition [4] was 67%.

With `NCCc1nnc(O)o1` the IC50 [5] was 7.4 µM, the logIC50 [6] was 0.868 and the inhibition [1] was 89%. It also gave a logIC50 [7] of 0.971, an IC50 [8] of 9.4 µM and an inhibition [2] of 100%. For the same compound, the inhibition [3] was 85% and the inhibition [4] was 98%.

Compound `C[C@@H](N)c1nnc(O)o1` has an inhibition [1] of 13%, an inhibition [2] of 16% and an inhibition [3] of 26%. For the same compound, the inhibition [4] was 34%.

Compound `CN(C)Cc1nnc(O)o1` has an inhibition [1] of 5%, an inhibition [2] of 27% and an inhibition [3] of 3%. The inhibition [4] was 26%.

For `CNCc1nnc(S)o1`, the inhibition [1] was 9%, the inhibition [2] was 24% and the inhibition [3] was 17%. For the same compound, the inhibition [4] was 16%.

`CN1CCC(c2nnc(O)o2)CC1` gave an inhibition [1] of 6%, an inhibition [2] of 27% and an inhibition [3] of 4%. For the same compound, the inhibition [4] was 26%.

`Sc1nnc(C2CCCNC2)o1` (stereo not given) showed an inhibition [1] of 15%, an inhibition [2] of 51% and an inhibition [3] of 12%. For the same compound, the inhibition [4] was 42%.

`S=c1[nH]nc(C2CCCCC2)o1` gave an inhibition [1] of 0%, an inhibition [2] of 18% and an inhibition [3] of 10%. It also gave an inhibition [4] of -3%.

Compound `Cc1nnc(O)o1` has an inhibition [1] of 3%, an inhibition [2] of 26% and an inhibition [3] of 7%. The inhibition [4] was 4%.

In the case of `Sc1nnc([C@@H]2CCCN2)o1`, the inhibition [1] is reported as -2%, the inhibition [2] is reported as 36% and the inhibition [3] is reported as 21%. It also gave an inhibition [4] of 31%.

`c1ccc(CN2CCC(c3nnco3)CC2)cc1` showed an inhibition [1] of 1%, an inhibition [2] of 1% and an inhibition [3] of -5%. It also gave an inhibition [4] of -5%.
